Data from publication PMC3466779 (Biochemistry, 2012).
Values joined by “and” are separate entries in the source; they are usually repeats but may differ in a detail not shown here. Equal entries are not always repeated.

Assays:
MtATP-PRT [1] = molecular target: T1, MtATP-PRT (Mycobacterium tuberculosis, UniProt P9WMN1); assay: Steady-state kinetics: initial velocities of the forward reaction; format: biochemical
T1 sequence (P9WMN1 1-284): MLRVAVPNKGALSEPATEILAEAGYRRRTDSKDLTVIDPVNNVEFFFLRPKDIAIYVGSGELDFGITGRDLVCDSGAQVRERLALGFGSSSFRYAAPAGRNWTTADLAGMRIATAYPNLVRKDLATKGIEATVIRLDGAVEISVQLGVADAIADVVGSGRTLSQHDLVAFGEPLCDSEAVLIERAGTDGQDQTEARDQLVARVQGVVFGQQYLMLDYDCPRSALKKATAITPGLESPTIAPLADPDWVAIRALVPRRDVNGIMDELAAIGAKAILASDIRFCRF

MtATP-PRT [2] = molecular target: T1, MtATP-PRT; assay: Pre-steady-state stopped-flow burst kinetics; format: biochemical
MtATP-PRT [3] = molecular target: T1, MtATP-PRT; assay: pH studies of L-histidine inhibition; format: biochemical; conditions: 0.8 mM PRPP fixed
MtATP-PRT [4] = molecular target: T1, MtATP-PRT; assay: STD-NMR saturation transfer; format: binding; conditions: 0.6 mM L-histidine, 30 μM HisG, 25 °C
In short: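 STD 1H NMR was run at 14.4 T with 30 μM enzyme and 0.6 mM L-histidine in 50 mM sodium phosphate at each pH, 25 °C. Saturation times of 0.2–2.0 s in 0.2 s steps were recorded interleaved, with on-resonance protein presaturation at 0.8 ppm. A single off-resonance control used 2 s. Water was suppressed by excitation sculpting. Read-out was percent transfer per histidine proton.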

MtATP-PRT [5] = molecular target: T1, MtATP-PRT; assay: Steady-state inhibition studies with L-histidine; format: biochemical; conditions: for Kii: 7 mM MgCl2, 200 mM KCl
[6] = no reference given, cited from earlier work
MtATP-PRT [7] = molecular target: T1, MtATP-PRT; assay: Gel filtration, solution oligomeric state; conditions: 20 mM Tris-HCl pH 8, 100 mM NaCl; 2 mM L-histidine, or ATP
In short: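 Recombinant enzyme was expressed in E. coli BL21(DE3)pLysS and Ni-NTA purified. It was injected at 0.1–10 mg/mL onto a Sephacryl S-200 column calibrated with molecular-weight standards. Elution was isocratic for 1.5 column volumes at 0.5 mL/min in 20 mM Tris-HCl pH 8, 100 mM NaCl, with or without 2 mM L-histidine. Apparent mass was read from elution position.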

[8] = molecular target: Lactococcus lactis ATP-PRT; conditions: pH 8; cited from earlier work

## [Cl-].[Cl-].[Mg+2] [MgCl2]
MtATP-PRT [1]; Table 1, saturating substrates, 200 mM KCl, 25 °C
  Kact,Mg^2+: 1900 ± 600 µM
MtATP-PRT [1]; saturating concentrations of both substrates, 200 mM KCl
  Apparent Kact for MgCl2: 1.9 ± 0.6 mM

## O[C@@H](CS)[C@@H](O)CS [DTT]
MtATP-PRT [1]; data not shown
  effect of the thiol reducing agent on the time course: did not alter the time course

## N[C@@H](Cc1c[nH]cn1)C(=O)O [L-histidine]
MtATP-PRT [2]
  Kd: 27.9 ± 3.2 µM
MtATP-PRT [2]; pH 8.5, read-out: koff,L-histidine
  koff: 0.95 ± 0.03 s⁻¹
MtATP-PRT [2]; pH 8.5, read-out: kon,L-histidine
  kon: 4880 ± 717 M⁻¹ s⁻¹
MtATP-PRT [3]; pH 8.00, varied ATP
  Kii: 4 µM and 4.0 ± 0.4 µM
MtATP-PRT [3]; pH 8.25, varied ATP
  Kii: 7.9 ± 1.5 µM
MtATP-PRT [3]; pH 8.50 (pH series), varied ATP
  Kii: 28.3 ± 2.1 µM
MtATP-PRT [3]; pH 8.75, varied ATP
  Kii: 26.8 ± 1.5 µM
MtATP-PRT [3]; pH 9.00, varied ATP
  Kii: 50.4 ± 5.5 µM
MtATP-PRT [3]; pH 9.25, varied ATP
  Kii: 109.4 ± 6.8 µM
MtATP-PRT [4]; pH 5.5
  % saturation transfer to L-histidine protons, Cα-H: 0%
  % saturation transfer to L-histidine protons, Cβ-H2: 0%
  % saturation transfer to L-histidine protons, Cδ2-H: 0%
  % saturation transfer to L-histidine protons, Cε1-H: 0%
MtATP-PRT [4]; pH 6.0
  % saturation transfer to L-histidine protons, Cα-H: 0%
  % saturation transfer to L-histidine protons, Cβ-H2: 0%
  % saturation transfer to L-histidine protons, Cδ2-H: 0%
  % saturation transfer to L-histidine protons, Cε1-H: 0%
MtATP-PRT [4]; pH 6.5
  % saturation transfer to L-histidine protons, Cα-H: 0%
  % saturation transfer to L-histidine protons, Cβ-H2: 0%
  % saturation transfer to L-histidine protons, Cδ2-H: 0%
  % saturation transfer to L-histidine protons, Cε1-H: 0%
MtATP-PRT [4]; pH 7.5
  % saturation transfer to L-histidine protons, Cα-H: 0%
  % saturation transfer to L-histidine protons, Cβ-H2: 0%
  % saturation transfer to L-histidine protons, Cδ2-H: 0%
  % saturation transfer to L-histidine protons, Cε1-H: 0%
MtATP-PRT [4]; pH 8.0
  % saturation transfer to L-histidine protons, Cα-H: 0%
  % saturation transfer to L-histidine protons, Cβ-H2: 0%
  % saturation transfer to L-histidine protons, Cδ2-H: 36.9%
  % saturation transfer to L-histidine protons, Cε1-H: 40.4%
MtATP-PRT [4]; pH 8.5
  % saturation transfer to L-histidine protons, Cα-H: 0%
  % saturation transfer to L-histidine protons, Cβ-H2: 0%
  % saturation transfer to L-histidine protons, Cδ2-H: 81.6%
  % saturation transfer to L-histidine protons, Cε1-H: 88.2%
MtATP-PRT [4]; pH 9.0
  % saturation transfer to L-histidine protons, Cα-H: 0%
  % saturation transfer to L-histidine protons, Cβ-H2: 0%
  % saturation transfer to L-histidine protons, Cδ2-H: 100%
  % saturation transfer to L-histidine protons, Cε1-H: 100%
MtATP-PRT [5]
  Ki: 25.7 ± 12.8 µM
MtATP-PRT [5]; IC50,L-histidine, 50 mM Tris-HCl pH 8.5, 7 mM MgCl2, 200 mM KCl, 1.6 mM ATP, 0.8 mM PRPP, 25 °C
  IC50: 33.3 µM and 33 µM
MtATP-PRT [5]; IC50 curve, pH 8.5, 1.6 mM ATP, 0.8 mM PRPP
  Hill number: 1.5
MtATP-PRT [5]; pH 8.50 (Tris-HCl), varied ATP, 0.8 mM PRPP fixed, 25 °C
  Kii: 27.9 ± 1.9 µM
MtATP-PRT [5]; pH 8.50, varied PRPP, 1.6 mM ATP fixed, 25 °C
  Kii: 23.5 ± 6.5 µM
MtATP-PRT [5]; varied ATP, saturating PRPP, pH 8.5
  nature of inhibition versus ATP (in words): linear and uncompetitive
MtATP-PRT [5]; varied PRPP, saturating ATP, pH 8.5
  nature of inhibition versus PRPP (in words): linear and noncompetitive
[6]; background statement
  pKa of the imidazole group: ~6.0
[6]; stated in discussion
  pKa of the α-amino group: ~9
MtATP-PRT [7]
  influence of ligand on the hexameric oligomeric state of MtATP-PRT: not influenced
[8]
  Ki: 81 µM
